The results in this text go back to ChEMBL document CHEMBL1154102, “Nucleoside-amino acid conjugates: An alternative route to the design of ribonuclease A inhibitors” (Bioorg Med Chem, 2009).

pKi: −log10 of the molar value. The source made the active and inactive calls. The rule behind the calls is not given here.

For one experiment, the target named is T1, Ribonuclease pancreatic (Bos taurus, UniProt P61823).
T1 sequence (P61823 whole entry): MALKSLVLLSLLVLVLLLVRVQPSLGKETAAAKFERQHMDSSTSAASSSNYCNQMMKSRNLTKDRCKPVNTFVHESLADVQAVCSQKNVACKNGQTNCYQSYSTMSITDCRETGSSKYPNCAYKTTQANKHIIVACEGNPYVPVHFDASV
Kind of experiment: Inhibition of bovine pancreatic RNase A by spectrophotometric assay.

For experiment [1], the target named is T2, Ribonuclease pancreatic (Bos taurus) (UniProt P61823).
T2 sequence (whole entry): T1 sequence (P61823 whole entry)
Put plainly: Inhibition of bovine pancreatic RNase A assessed as tRNA degradation at 0.92 mM after 6 hrs using ethidium bromide staining by agarose gel-based assay. The procedure, abridged:
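RNase A (0.66 µM stock) preincubated with varying volumes of compound (0.92 mM stock) 6 h at 37 °C. Aliquots mixed with tRNA (5.0 mg/ml) and glycerol/bromophenol blue sample buffer, 30 min further incubation, then run on 1.1% agarose in TAE pH 8.0. Undegraded tRNA seen by ethidium bromide staining under UV.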

Experiment [2] addresses T2, Ribonuclease pancreatic (Bos taurus). Kind of experiment: Inhibition of bovine pancreatic RNase A assessed as tRNA degradation at 0.50 mM after 2 hrs by precipitation assay. In a few lines: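 Bond precipitation method. RNase A with conjugate (1 mM stock) preincubated 2 h at 37 °C; aliquot added to tRNA (5 mg/ml) in Tris-HCl pH 7.5 with 5 mM EDTA and 0.5 mg/ml HSA, 30 min at 25 °C. Quenched with ice-cold 1.14 N perchloric acid/6 mM uranyl acetate, 30 min on ice, centrifuged; supernatant diluted, A260 compared to control.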

For experiment [3] the target is unchanged. Kind of experiment: Inhibition of bovine pancreatic RNase A at 5 uM by fluorescence assay. In a few lines: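 Fluorimetric titration, 1 cm cuvette, excitation 295 nm: 5 µM ligand in 20 mM phosphate pH 7.0 with 50 mM NaCl, RNase A added stepwise to a final 17.5 µM; change in emission intensity followed.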
Experiment [4] shares this target. Kind of experiment: Inhibition of bovine pancreatic RNase A assessed as change in pKa of His-105 by NMR spectroscopy. In a few lines:
(§1)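 RNase A H/D exchanged in D2O (50 °C, 20 min, lyophilized, three cycles), redissolved in D2O with 0.17 M NaCl and 0.5 mM DSS; ligand:enzyme molar ratio 5:1; pH* 3–8 set with DCl/NaOD, uncorrected. 1H NMR at 400 MHz, 22.5 °C, 100 scans, 2 s acquisition; His C-2 shifts vs DSS fitted to titration equations for pKa; pK2 used.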

The target is the same in experiment [5]. Put plainly: Inhibition of bovine pancreatic RNase A assessed as change in pKa of His-119 by NMR spectroscopy. In a few lines:
as §1

Experiment [6] shares this target. Kind of experiment: Inhibition of bovine pancreatic RNase A assessed as change in pKa of His-12 by NMR spectroscopy. The procedure, abridged: as §1

`Cc1cn([C@H]2C[C@H](NC(=O)C(N)Cc3ccc(O)cc3)[C@@H](CO)O2)c(=O)[nH]c1=O` (stereo not given in full) had a negative logarithm of the Ki (pKi) on Ribonuclease pancreatic of 3.35. The outcome in experiment [1] and in experiment [2] was Active.
The compound `Nc1ccn([C@@H]2O[C@H](CO)[C@@H](O)[C@H]2OP(=O)(O)O)c(=O)n1` gave a pKi at Ribonuclease pancreatic of 5.15.
Consider `Cc1cn([C@H]2C[C@H](NC(=O)C(N)Cc3c[nH]c4ccccc34)[C@@H](CO)O2)c(=O)[nH]c1=O` (stereo not given in full), for which the outcome in experiment [1], in experiment [3] and in experiment [2] was Active.
`Cc1cn([C@H]2C[C@H](NC(=O)C(N)CC(C)C)[C@@H](CO)O2)c(=O)[nH]c1=O` (stereo not given in full): the result in experiment [4], in experiment [5] and in experiment [6] was inactive.

By pKi is commonly meant −log10 of the Ki, conventionally taken in molar units. A lower pKi goes with a high Ki.
